Screening results: PubChem, several laboratories
Compounds with a hit are over-represented: about 2.1% of the library has one in this group of screens.
MC4R ag barr = human MC4R agonism via beta-arrestin | P32245 | U2OS MC4R beta-arrestin complementation, luminescence; percent of melanotan II response, DMSO zero | activation, % at 8.9 µM | 360,000 compounds, 0.98% hits | AID 540308;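 active means activation above a per-plate cutoff, the mean activation of sample wells on that plate plus 3 SD, cut at about 8% in these data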
TLR9-MyD88 inh = TLR9-MyD88 interaction inhibition. Q9NR96+Q99836. 340,000 compounds, 0.21% hits. AID 504734. inhibition, % at 4.98 µM. CHO BLA complementation TLR9-MyD88, CCF4 FRET ratio;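 active means inhibition above the mean over all tested compounds plus 3 SD, cut at about 21% in these data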;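 further: 0% = DMSO only wells and 100% = clavulanate BLA inhibitor control wells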
NOD2 RIPK2 PPI = inhibitors of human NOD2-RIPK2 interaction; AID 624267; 360,000 compounds, 0.38% hits; CHO BLA complementation NOD2-RIPK2, CCF4 ratio; inhibition, % at 4.98 µM; O43353; in the data active means inhibition above about 21%;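 further: 0% = vehicle only and 100% = reference blocker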
Target sequence (O43353 whole entry, looked up): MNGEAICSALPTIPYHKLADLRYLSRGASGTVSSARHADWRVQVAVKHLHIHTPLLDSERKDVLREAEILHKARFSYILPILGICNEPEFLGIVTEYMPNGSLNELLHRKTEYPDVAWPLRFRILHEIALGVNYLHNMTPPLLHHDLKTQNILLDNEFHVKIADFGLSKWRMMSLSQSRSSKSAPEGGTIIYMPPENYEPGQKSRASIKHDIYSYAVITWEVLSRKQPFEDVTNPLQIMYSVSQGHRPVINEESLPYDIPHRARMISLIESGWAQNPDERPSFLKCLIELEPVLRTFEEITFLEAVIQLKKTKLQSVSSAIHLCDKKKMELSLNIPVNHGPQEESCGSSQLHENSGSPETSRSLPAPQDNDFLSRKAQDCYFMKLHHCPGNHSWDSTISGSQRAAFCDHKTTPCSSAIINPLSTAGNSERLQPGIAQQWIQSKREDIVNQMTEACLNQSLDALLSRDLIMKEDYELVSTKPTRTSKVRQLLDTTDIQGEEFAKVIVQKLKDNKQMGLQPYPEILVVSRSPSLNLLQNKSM
MC4R antagonist = human MC4R antagonism in cAMP assay. MC4R-expressing cells, MTII-stimulated cAMP, LANCE TR-FRET. inhibition, % at 6.5 µM. 360,000 compounds, 0.48% hits;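 active means inhibition above its plate's cutoff, the mean of tested wells on that plate plus 3 SD, cut at about 29% in these data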;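 further: 0% = Melanotan II alone and 100% = Melanotan II plus saturating MCL0020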
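Assay system: human MC4R-expressing U2OS cells; reagent: Melanotan II stimulation of cells; dosing: 6.5 µM single dose; timing: compound 30 min, challenge 1 h, detection 1 h; signal: TR-FRET cAMP assay; replicates: one well per compound, no replicates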
beta cell repl = induces beta-cell replication in MIN6 cells; 330,000 compounds, 0.29% hits; proliferation, % at 10 µM; MIN6 cells proliferation, ATPlite luminescence, 48 h; cells starved in 0.2% serum; 100% = growth in 10% serum; AID 2380;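 active means compounds whose signal lies at least 3.5 SD above the mean of all wells on their plate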;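 further: 0% = DMSO-treated cells in low-serum medium and 100% = 10% serum control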
TLR4-MyD88 BLA = TLR4-MyD88 interaction inhibition in cells | inhibition, % at 8.4 µM | HeLa CL3-4 TLR4/MyD88 BLA complementation, FRET ratio | 200,000 compounds, 0.18% hits | O00206+Q99836; in the data active means inhibition above about 25%;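 further: 0% = vehicle and 100% = reference inhibitor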
MC4R barr ag = human MC4R beta-arrestin agonism confirmation | shares compounds with MC4R ag barr | U2OS MC4R beta-arrestin recruitment, luminescence; scaled DMSO 0%, Melanotan II 100% | activation, % at 8.9 µM | 2,400 compounds, 31% hits | AID 602192;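 active means mean activation across replicates above the hit cutoff set in the earlier primary screen, cut at about 8% in these data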
MOR-DOR barr ag = counter-screen for MC4R agonists: agonists of mu-delta opioid heterodimer | U2OS PathHunter beta-arrestin, beta-gal luminescence; percent of deltorphin B response, DMSO zero | AID 602194 | shares compounds with MC4R ag barr | activation, % at 9.2 µM | 2,400 compounds, 5.8% hits;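 active means mean activation across replicates exceeds the hit threshold derived in the earlier primary screen, cut at about 18% in these data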;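 further: 100% = deltorphin B at 0.9 µM final and 0% = DMSO alone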
An asterisk follows results filed as active; / = no result given; ! = not confirmed by another sample.

SMILES	MC4R ag barr	TLR9-MyD88 inh	NOD2 RIPK2 PPI	MC4R antagonist	beta cell repl	TLR4-MyD88 BLA	MC4R barr ag	MOR-DOR barr ag
CCOc1ccc(N2CC(C(=O)N3CCc4ccccc43)CC2=O)cc1 (configuration not stated)	1	2	-7	6	0	/	/	/
CCC(C)(C)NC(=O)C(c1cccc(OC)c1OC)N(C(=O)CCC(=O)Nc1cc(C)on1)C(C)C (configuration not stated)	-2	-2	-9	4	0	/	/	/
Cc1cccc(S(=O)(=O)NC(=O)C2(C)CCN2C(=O)c2c(C)noc2C)c1 (configuration not stated)	0	/	1	6	/	/	/	/
CN(C)CCOc1ccc(-c2c(-c3ccccc3)sc3ccccc23)cc1	23*	-1	4	15	-6	/	38*	17
Cc1c(Cc2ccccc2)sc(NC(=O)Cc2ccccc2)c1C(N)=O	11*	-1	6	6	0	-3	4	5
O=C(Nc1cccc(C(F)(F)F)c1)c1cc(-c2ccc(F)cc2)on1	16*	7	-4	5	0	-4	6	4
O=C(NCc1nc(-c2ccc(C(F)(F)F)cc2)no1)Nc1ccc(OC(F)(F)F)cc1	11*	/	-1	3	-3	/	5	2
Cc1ccc(-c2nc3ccccc3nc2-c2ccccc2)cc1	-1	-2	-1	-1	-3	/	/	/
CSc1ccc2c(c1)C(N1CCN(C)CC1)Cc1ccccc1S2 (configuration not stated)	11*!	5	-11	-1	-8	/	6	8
CC(C)(C)c1nn(-c2ccccc2)c2[nH]c(=O)c(C=O)cc12	0	-4	3	3	-5	/	/	/
O=C1COc2ccc(C(=O)COC(=O)c3sc4ccccc4c3Cl)cc2N1	12*	1	-1	2	-5	1	4	4
COc1ccc(C(CNC(=O)c2ccc(S(=O)(=O)N3CC(C)CC(C)C3)cc2)N(C)C)cc1 (configuration not stated)	-1	1	4	8	-6	/	/	/
CC(=O)N1CCN(C(=O)c2cccc(S(=O)(=O)N3CCOCC3)c2)CC1	-1	-7	-9	17	1	/	/	/
COc1ccc(-c2cc(C(=O)Nc3c(C)nn(Cc4ccccc4Cl)c3C)no2)cc1	13*	2	-11	-4	1	0	11*	4
COc1ccc(C2NN=C(c3ccc(C)cc3)S2)cc1 (configuration not stated)	2	-1	-11	25	/	/	/	/
O=C(NNC(=O)C1CCC1)c1cccc(Cl)c1	1	3	-15	2	3	/	/	/
Cc1cccc(C)c1NC(=O)c1cn(-c2ccccc2)nc1-c1ccccc1	9.9*	1	-7	20	-3	2	1	6
CCn1nc(C)cc1-c1nnc(SCC(=O)Nc2ccccc2)n1CCCOC	-2	10	3	0	2	/	/	/
CCCCCNC(=O)C(c1cc2ccccc2o1)n1c(=O)c(-c2ccccc2)nc2ccccc21 (configuration not stated)	/	/	-13	/	/	/	/	/
Cc1nn(-c2ccccc2)nc1C(=O)Nc1ccc2[nH]ncc2c1	23*	-9	-3	7	2	/	13*	5
N#Cc1ccsc1NC(=O)COC(=O)c1ccc2ccccc2c1	17*	-8	-6	15	-2	-6	4	4
CC(C)n1nnnc1SCC(=O)N1N=C(c2cccs2)CC1c1cccs1 (configuration not stated)	-1	-31	1	0	4	/	/	/
CC(OC(=O)c1c2c(nc3ccccc13)/C(=C\c1ccc3c(c1)OCO3)CCC2)C(=O)Nc1ccc(S(N)(=O)=O)cc1 (configuration not stated)	0	5	4	10	/	12	/	/
CCOC(=O)C1=C(O)/C(=C/c2ccc(OCC(=O)O)c(OCC)c2)SC1=Nc1ccc(OC)cc1	-2	4	-3	-5	0	-6	/	/
O=C(CC(=O)Nc1cc(Cl)ccc1Cl)Nc1cc(Cl)ccc1Cl	15*	-15	3	9	-2	/	4	5
CCCc1ccc(OCc2nc(-c3ccc(NC(=O)c4cccs4)cc3)no2)cc1	1	7	-6	1	0	9	/	/
COC(=O)[C@H](CO)N1C(=O)[C@@H]2[C@H](C1=O)C1C=C[C@H]2C1	1	-5	2	0	/	/	/	/
